Measurements published in ChEMBL document CHEMBL4138118, “Novel thioglycosyl analogs of glycosyltransferase substrates as antiviral compounds against classical swine fever virus and hepatitis C virus” (Eur J Med Chem, 2017).
Active and inactive are the calls of the source. No cut-off for these calls is given here.

Assays:
[1] = Selectivity index, ratio of CC50 for Huh7.5 cells to IC50 for HCV Jc1/JFH; assay type: toxicity; settings: human, read-out: Ratio CC50/IC50
How it was run: (§1)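 Selectivity index is CC50/IC50, taken from the cell viability assay (SK6 by MTS, Huh-7.5 by MTT) and the matching pseudo-plaque reduction assay.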

[2] = Cytotoxicity against human Huh7.5 cells assessed as reduction in cell viability after 72 hrs by MTT method; assay type: cell-based
Hepatitis C virus [3] = assay: Antiviral activity against HCV Jc1/JFH infected in human Huh7.5 cells assessed as reduction of pseudo-plaque formation after 72 hrs by immunoperoxidase monolayer assay; assay type: functional, organism-based, Hepacivirus hominis; settings: for IC50: Huh7.5, 72 h
How it was run: (§2)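 Huh-7.5 cells seeded at 1.5 × 10^4 per well, infected next day with Jc1/JFH HCVcc (genotype 2a) at MOI 0.1 for 3 h. Virus removed, medium with compound added; 72 h later cells fixed in cold methanol, permeabilized (0.5% Triton X-100), stained with anti-core antibody (1:300), HRP secondary. Pseudo-plaques counted by microscopy against untreated infected control; IC50 at 50% plaque reduction; three independent experiments.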

[4] = Cytotoxicity against human Huh7-J17 cells assessed as decrease in cell viability after 72 hrs by MTT assay; assay type: cell-based
How it was run: (§3)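 Uninfected Huh7-J17, Huh7-J20 or Huh-7.5 cells incubated with compound, then viability read by MTT. Time stated as 72 h for Huh7-J20 and Huh7-J17, and 48 h for Huh-7.5. Results expressed relative to DMSO-treated cells (100%); CC50 from the dose-response curve.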

Hepatitis C virus [5] = assay: Antiviral activity against HCV infected in human Huh7-J17 cells assessed as inhibition of viral RNA replication after 72 hrs by bright-glo luciferase reporter assay; assay type: functional, organism-based, Hepacivirus hominis
How it was run: (§4)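 Huh7-J17 replicon cells seeded in 96-well plates together with compound, DMSO or sofosbuvir and incubated 72 h. Cells lysed and luciferase read with Bright-Glo. Values expressed as % of DMSO-treated cells; IC50 from dose-response fit; three experiments.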

[6] = test system: Classical swine fever virus; assay: Antiviral activity against CSFV infected in SK6 cells assessed as reduction of pseudo-plaque formation after 2 days by immunoperoxidase monolayer assay; assay type: functional, organism-based; settings: 48 h
[7] = Cytotoxicity against SK6 cells assessed as reduction in cell viability after 2 days by MTS method; assay type: cell-based, Sus scrofa; settings: pig; for Activity: 48 h; for CC50 at 48 h: SK6 cells
How it was run: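 SK6 viability by MTS (CellTiter 96 AQueous) assay; CC50 is the concentration reducing viability by 50%, taken from the dose-response curve.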

[8] = Selectivity index, ratio of CC50 for SK6 cells to IC50 for CSFV; assay type: toxicity; settings: pig, read-out: Ratio CC50/IC50; how it was run: as §1
[9] = test system: Classical swine fever virus; assay: Inhibition of CSFV glycosyltransferase in SK6 cells assessed as downregulation of viral E2 levels under non-reducing condition after 48 hrs by Western blot method; assay type: cell-based
[10] = Cytotoxicity against human Huh7-J20 cells assessed as decrease in cell viability at 1.56 to 75 uM after 72 hrs by MTT assay; assay type: cell-based; how it was run: as §3
[11] = test system: Classical swine fever virus; assay: Antiviral activity against CSFV infected in SK6 cells assessed as reduction of pseudo-plaque formation at 9 uM after 2 days by immunoperoxidase monolayer assay relative to control; assay type: functional; design: scale not given: the % may be the effect or the level left
Hepatitis C virus [12] = assay: Antiviral activity against HCV Jc1/JFH infected in human Huh7.5 cells assessed as downregulation of NS5B gene expression after 48 hrs by RT-PCR method; assay type: functional, organism-based; settings: Hepacivirus hominis
How it was run: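 Huh-7.5 cells infected with HCV (MOI 0.1) for 4 h, washed, then cultured with compound for 48 h. Total RNA isolated; 1 µg reverse-transcribed with an NS5B-specific reverse primer, then PCR for NS5B. Band densitometry expressed as % of untreated infected control.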

Hepatitis C virus [13] = assay: Antiviral activity against HCV infected in human Huh7-J17 cells assessed as inhibition of viral RNA replication at 75 uM after 72 hrs by bright-glo luciferase reporter assay relative to control; assay type: functional, Hepacivirus hominis; how it was run: as §4
Hepatitis C virus [14] = assay: Antiviral activity against HCV genotype 2a JFH1 infected in human Huh7-J20 cells assessed as inhibition of viral RNA replication at 1.56 to 75 uM after 72 hrs by SEAP reporter assay; assay type: functional, organism-based; settings: Hepacivirus hominis, JFH-1
How it was run: (§5)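 Huh7-J20 SEAP reporter cells, infected with JFH-1 HCVcc, read-out SEAP chemiluminescence in supernatant after 72 h. Model 1: 1 h compound pretreatment, 3 h infection with compound, then compound-free medium. Model 2: same, with compound kept for the full 72 h. Model 3: 3 h infection, compound added afterwards only. DMSO control; three experiments.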

[15] = Effect on actin levels in SK6 cells at 2.5 to 10 uM under non-reducing condition after 48 hrs by Western blot method; assay type: ADME, cell-based, Sus scrofa; settings: pig
Hepatitis C virus [16] = assay: Antiviral activity against HCV genotype 2a JFH1 infected in human Huh7-J20 cells assessed as inhibition of viral entry at 1.56 to 75 uM pretreated for 1 hr with cells followed by viral infection for 3 hrs and subsequent compound washout measured after 72 hrs by SEAP reporter assay; assay type: functional, organism-based; settings: Hepacivirus hominis, JFH-1; how it was run: as §5
Hepatitis C virus [17] = assay: Antiviral activity against HCV Jc1/JFH infected in human Huh7.5 cells assessed as reduction of pseudo-plaque formation at 80 uM after 72 hrs by immunoperoxidase monolayer assay relative to control; assay type: functional, Hepacivirus hominis; design: scale not given: the % may be the effect or the level left; how it was run: as §2
Hepatitis C virus [18] = assay: Antiviral activity against HCV genotype 2a JFH1 infected in human Huh7-J20 cells assessed as inhibition of complete viral life cycle at 1.56 to 75 uM pretreated for 1 hr with cells followed by viral infection for 3 hrs and subsequent addition of fresh medium with compound measured after 72 hrs by SEAP reporter assay; assay type: functional, organism-based; settings: Hepacivirus hominis, JFH-1; how it was run: as §5
[19] = Effect on actin levels in human Huh7.5 cells at 6.25 to 100 uM under reducing condition after 48 hrs by Western blot method; assay type: ADME, cell-based
How it was run: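 Huh-7.5 cells infected with HCV (MOI 0.1), washed after 1–6 h, then treated with inhibitor. Lysed in RIPA buffer with protease inhibitors after 48 h (methods; legend gives 72 h p.i.). 20 µg protein run on reducing SDS-PAGE; Western blot probed with anti-E1 mAb (1:2000) and anti-actin (1:1000).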

Hepatitis C virus [20] = assay: Antiviral activity against HCV genotype 2a JFH1 infected in human Huh7-J20 cells assessed as inhibition of viral assembly at 1.56 to 75 uM after 72 hrs by SEAP reporter assay; assay type: functional, organism-based; settings: Hepacivirus hominis, JFH-1; how it was run: as §5

| SMILES | selectivity ratio [1] | CC50 at 72 h [2] | IC50 (Hepatitis C virus [3]) | IC50 [6] | Activity [7] | CC50 at 48 h [7] | selectivity ratio [8] | also measured |
| --- | --- | --- | --- | --- | --- | --- | --- | --- |
| CC(C)OC(=O)[C@H](C)N[P@](=O)(OC[C@H]1O[C@@H](n2ccc(=O)[nH]c2=O)[C@](C)(F)[C@@H]1O)Oc1ccccc1 [SOFOSBUVIR] | 119 | 31 µM | 0.26 µM |  |  |  |  | CC50 at 72 h [4]: 23.5 µM; IC50 (Hepatitis C virus [5]): 0.028 µM |
| CC(=O)OC[C@H]1O[C@@H](Sc2ccc(NC(=O)CCC(=O)OC[C@H]3O[C@@H](n4ccc(=O)[nH]c4=O)[C@@H]4OC(C)(C)O[C@@H]43)cn2)[C@H](OC(C)=O)[C@@H](OC(C)=O)[C@@H]1OC(C)=O | 1.4 | 328 µM | 231 µM | 103 µM | Dose-dependent effect | 207 µM | 2 |  |
| CC(=O)OC[C@H]1O[C@@H](Sc2ccc(NC(=O)[C@H]3O[C@@H](n4ccc(=O)[nH]c4=O)[C@H](O)[C@@H]3O)cn2)[C@H](OC(C)=O)[C@@H](OC(C)=O)[C@@H]1OC(C)=O | 1.1 | 402 µM | 373 µM | 320 µM | Dose-dependent effect | 350 µM | 1.1 |  |
| CC(=O)OC[C@H]1O[C@@H](Sc2ccc(NC(=O)[C@H]3O[C@@H](n4ccc(=O)[nH]c4=O)[C@@H]4OC(C)(C)O[C@@H]43)cn2)[C@H](OC(C)=O)[C@@H](OC(C)=O)[C@H]1OC(C)=O | 1.2 | 312 µM | 271 µM | > 299 µM | Dose-dependent effect | > 353 µM | > 1.2 |  |
| CC(C)(C)[Si](C)(C)OC[C@H]1O[C@@H](Sc2ccc(NC(=O)[C@H]3O[C@@H](n4ccc(=O)[nH]c4=O)[C@H](O[Si](C)(C)C(C)(C)C)[C@@H]3O[Si](C)(C)C(C)(C)C)cn2)[C@H](OC(=O)c2ccccc2)[C@@H](OC(=O)c2ccccc2)[C@@H]1OC(=O)c1ccccc1 | > 1.1 | > 270 µM | > 236 µM | 97 µM | Dose-dependent effect | 186 µM | 1.9 |  |
| O=C(Nc1ccc(S[C@@H]2O[C@H](CO)[C@@H](O)[C@H](O)[C@H]2O)nc1)[C@H]1O[C@@H](n2ccc(=O)[nH]c2=O)[C@H](O)[C@@H]1O | 1.05 | 420 µM | 402 µM | 370 µM | Dose-dependent effect | 380 µM | 1 |  |
| CC(=O)OC[C@H]1O[C@@H](Sc2ccc(NC(=O)[C@H]3O[C@@H](n4ccc(=O)[nH]c4=O)[C@@H]4OC(C)(C)O[C@@H]43)cn2)[C@H](OC(C)=O)[C@@H](OC(C)=O)[C@@H]1OC(C)=O | 1.1 | 271 µM | 244 µM | > 325 µM | Dose-dependent effect | > 380 µM | > 1.2 |  |
| CC(=O)OC[C@H]1O[C@@H](Sc2ccc(NC(=O)[C@H]3O[C@@H](n4ccc(=O)[nH]c4=O)[C@H](O[Si](C)(C)C(C)(C)C)[C@@H]3O[Si](C)(C)C(C)(C)C)cn2)[C@H](OC(C)=O)[C@@H](OC(C)=O)[C@@H]1OC(C)=O | 19.3 | 135 µM | 7 µM | 3 µM | Dose-dependent effect | 86 µM | 28.7 | inhibition [9]: Dose-dependent effect; Activity [10]: Non-Toxic; Activity [11]: >90%; Activity (Hepatitis C virus [12]): Dose-dependent effect; Activity (Hepatitis C virus [3]; Hepacivirus hominis): Dose-dependent effect; inhibition at 75 µM (Hepatitis C virus [13]): 90%; inhibition (Hepatitis C virus [14]): Active; CC50 at 72 h [4]: 185 µM; Activity [15]: Non-Toxic; inhibition (Hepatitis C virus [16]): inactive; IC50 (Hepatitis C virus [5]): 4 µM; Activity (Hepatitis C virus [17]): >90%; inhibition (Hepatitis C virus [18]): Active; Activity [19]: Non-Toxic; inhibition (Hepatitis C virus [20]): Active |
| CC(=O)OC[C@H]1O[C@@H](Sc2ccc(NC(=O)CCC(=O)OC[C@H]3O[C@@H](n4ccc(=O)n(C(=O)c5ccccc5)c4=O)[C@H](O[Si](C)(C)C(C)(C)C)[C@@H]3O[Si](C)(C)C(C)(C)C)cn2)[C@H](OC(C)=O)[C@@H](OC(C)=O)[C@@H]1OC(C)=O | 1.6 | 71 µM | 45 µM | 13 µM | Dose-dependent effect | 45 µM | 3.5 |  |
| CC(=O)OC[C@H]1O[C@@H](Sc2ccc(NC(=O)CCC(=O)OC[C@H]3O[C@@H](n4ccc(=O)[nH]c4=O)[C@@H]4OC(C)(C)O[C@@H]43)cn2)[C@H](OC(C)=O)[C@@H](OC(C)=O)[C@H]1OC(C)=O | 1.6 | 340 µM | 213 µM | 49 µM | Dose-dependent effect | 194 µM | 4 |  |
